These results are taken from ChEMBL document CHEMBL1129660, “Studies on 6-aminoquinolones: synthesis and antibacterial evaluation of 6-amino-8-methylquinolones” (J Med Chem, 1996).

The structures appear in SMILES notation. Values after ≈ are worked out from the molar mass of the structure shown. Some results are limits rather than exact numbers.

What is called IC50 is the concentration at which inhibition is half-maximal. One may read the ED50 as the dose that gives a 50% effect, or the effect in half of the subjects. A high value points to weaker potency.

The test system of assay [1] is Staphylococcus aureus. As to the kind of experiment: Antibacterial activity against Staphylococcus aureus MPR 5. In kind it is functional. Put shortly:
(§1)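 MICs (µg/mL) determined by conventional agar dilution against a panel of eight Gram-negative and five Gram-positive reference strains.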

For a further assay, the system named is Pseudomonas aeruginosa. In words: Antibacterial activity tested against P. ae (Pseudomonas aeruginosa) ATCC 9027. In kind it is functional. The procedure, abridged:
as §1

Assay [2] relates to Enterococcus faecalis. As to the kind of experiment: Antibacterial activity tested against Enterococcus faecalis. It counts as functional.
The subject of assay [3] is Enterococcus faecalis. In words: Antibacterial activity tested against Streptococcus faecalis LEP Br. In kind it is functional. The procedure, abridged: as §1
Assay [4] has as its system Staphylococcus aureus. In words: Antibacterial activity tested against Staphylococcus aureus; Range is 0.06-0.13 ug/mL. It counts as functional.
Assay [5] concerns Staphylococcus epidermidis. In words: Antibacterial activity tested against Staphylococcus epidermidis HCF Berset C. It counts as functional. The procedure, abridged: as §1
In another assay the test system is Proteus vulgaris. As to the kind of experiment: Antibacterial activity tested against Proteus vulgaris CNUR 5. In kind it is functional. Put shortly: as §1
Assay [6] has as its system Escherichia coli. As to the kind of experiment: Antibacterial activity tested against Escherichia coli ISF 432. It counts as functional. Put shortly:
as §1

Assay [7] deals with Staphylococcus aureus. In words: Antibacterial activity against Staphylococcus aureus ATCC 6538. In kind it is functional. Put shortly:
as §1

The next assay deals with Klebsiella pneumoniae. As to the kind of experiment: Antibacterial activity tested against Klebsiella pneumoniae (Klebsiella pneumoniae) ATCC 10031. In kind it is functional. Put shortly:
as §1

For the next assay, the system named is Bacteria. In words: Geometric mean of antibacterial activity (Gram +ve bacteria) of the compound. In kind it is functional. Put shortly:
(§2)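 Geometric means calculated from agar-dilution MICs (µg/mL), taken separately across the five Gram-positive and the eight Gram-negative panel strains.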

Assay [8] concerns Escherichia coli. As to the kind of experiment: Antibacterial activity tested against Escherichia coli ATCC 8739. It counts as functional. Put shortly:
as §1

Assay [9] concerns Escherichia coli. In words: Inhibitory activity against gyrase supercoiling activity from Escherichia coli. It counts as functional. The procedure, abridged: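 Inhibition of DNA gyrase supercoiling activity, by a previously described protocol with slight modifications. IC50 derived by densitometric quantification of the supercoiled DNA peak in an agarose gel.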
Assay [10] in a line: Geometric mean of antibacterial activity (Gram -ve bacteria) of the compound. It counts as functional. Put shortly:
as §2

The next assay relates to Providencia stuartii. In words: Antibacterial activity tested against Providencia stuartii CNUR 5. In kind it is functional. Put shortly: as §1
Another assay relates to Enterobacter cloacae. As to the kind of experiment: Antibacterial activity tested against Enterobacter cloacae OMNFI 174. It counts as functional.
Assay [11] concerns Staphylococcus aureus. In words: Antibacterial activity tested against Staphylococcus aureus Methicillin-and Ciprofloxacin resistants; Range is 2-4 ug/mL. It counts as functional.
The test system of assay [12] is Streptococcus pneumoniae. As to the kind of experiment: Antibacterial activity tested against Streptococcus pneumoniae. It counts as functional.
Assay [13] deals with Staphylococcus epidermidis. As to the kind of experiment: Antibacterial activity tested against Staphylococcus epidermidis CPHL A2. In kind it is functional. Put shortly:
as §1

Assay [14] has as its system Enterococcus faecium. As to the kind of experiment: Antibacterial activity tested against Enterococcus faecium; Range is 1-32 ug/mL. It counts as functional.
A further assay has as its system Shigella. As to the kind of experiment: Antibacterial activity tested against Shigella enteritidis. It counts as functional. Put shortly: as §1
The test system of assay [15] is Streptococcus pneumoniae. As to the kind of experiment: Antibacterial activity tested against Streptococcus pneumoniae; Range is 1-2 ug/mL. It counts as functional.
The test system of assay [16] is Enterococcus faecalis. As to the kind of experiment: Antibacterial activity tested against Enterococcus faecalis; Range is 0.13-0.5 ug/mL. In kind it is functional.
The subject of assay [17] is Staphylococcus aureus. As to the kind of experiment: Antibacterial activity tested against Staphylococcus aureus; Range is 0.016-0.13 ug/mL. In kind it is functional.
Assay [18] relates to Enterococcus faecium. As to the kind of experiment: Antibacterial activity tested against Enterococcus faecium; Range is 1-2 ug/mL. In kind it is functional.
Assay [19] has as its system Enterococcus faecium. In words: Antibacterial activity tested against Enterococcus faecium; Range is 0.25-4 ug/mL. It counts as functional.
Assay [20] has as its system Staphylococcus aureus. As to the kind of experiment: Antibacterial activity tested against Staphylococcus aureus Methicillin-and Ciprofloxacin resistants; Range is 4-32 ug/mL. It counts as functional.
The subject of assay [21] is Enterococcus faecalis. In words: Antibacterial activity tested against Enterococcus faecalis; Range is 0.25-0.5 ug/mL. In kind it is functional.
Assay [22] concerns Streptococcus pneumoniae. In words: Antibacterial activity tested against Streptococcus pneumoniae; Range is 0.5-2 ug/mL. It counts as functional.
The subject of assay [23] is Enterococcus faecalis. In words: microbe, parasite or virus in culture.
Assay [24] relates to Mus musculus. In words: Efficacy against Septicemia caused by Staphylococcus aureus in mice by subcutaneous administration. It counts as functional. The conditions noted are these: sc. Put shortly: (§3)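 S. aureus Smith ATCC19636, overnight brain-heart infusion culture diluted in 5% mucin, given i.p. (0.5 mL) to male and female CD-1 mice (18-22 g). Single s.c. or oral dose within 10 min of infection, drug in DMSO/0.5% methocel or as suspension. 3-5 dose groups of six mice; ED50 with 95% limits by Spearman-Kärber from day-7 survival.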

Assay [25] has as its system Staphylococcus aureus. As to the kind of experiment: microbe, parasite or virus in culture.
Assay [26] has as its system Mus musculus. As to the kind of experiment: Efficacy against Septicemia caused by Staphylococcus aureus in mice by Oral administration. It counts as functional. Put shortly: as §3
In assay [27] the test system is Enterococcus faecium. In words: microbe, parasite or virus in culture.
The subject of assay [28] is Staphylococcus aureus. In words: microbe, parasite or virus in culture. The source holds these as a separate data set.

`Cc1c(N2C[C@@H](C)O[C@@H](C)C2)c(N)cc2c(=O)c(C(=O)O)cn(C3CC3)c12`: the MIC against Staphylococcus aureus [1] came to 0.03 µg/mL (≈ 0.0808 µM); in the assay with Pseudomonas aeruginosa it was 4 µg/mL (≈ 10.8 µM); with Enterococcus faecalis [2] it was 0.05 µg/mL (≈ 0.135 µM); in the assay on Enterococcus faecalis [3], 1 µg/mL (≈ 2.69 µM); in the assay on Staphylococcus aureus [4], 0.06 µg/mL (≈ 0.162 µM); in assay [5], 0.125 µg/mL (≈ 0.337 µM). Also, the MIC is 8 µg/mL (≈ 21.5 µM) in the assay with Proteus vulgaris; 0.008 µg/mL (≈ 0.0215 µM) in the assay with Escherichia coli [6]; 0.03 µg/mL (≈ 0.0808 µM) with Staphylococcus aureus [7]; 0.08 µg/mL (≈ 0.215 µM) against Klebsiella pneumoniae; 0.008 µg/mL (≈ 0.0215 µM) against Escherichia coli [8]; 1 µg/mL (≈ 2.69 µM) with Providencia stuartii. Besides, the MIC in the assay with Enterobacter cloacae worked out at 1 µg/mL (≈ 2.69 µM); against Staphylococcus aureus [11], 2 µg/mL (≈ 5.38 µM); against Streptococcus pneumoniae [12], 2 µg/mL (≈ 5.38 µM); in [13] it was 0.125 µg/mL (≈ 0.337 µM); against Enterococcus faecium [14] it was 1 µg/mL (≈ 2.69 µM); with Shigella, 1 µg/mL (≈ 2.69 µM). Further, the Geometric mean in the assay with Bacteria turned out to be 0.107; in assay [10], 0.336. Further, the IC50 in the assay with Escherichia coli [9] was > 50 µg/mL.

For `Cc1c(N2CCCCC2)c(N)cc2c(=O)c(C(=O)O)cn(C3CC3)c12`, the MIC against Staphylococcus aureus [1] was determined as 0.06 µg/mL (≈ 0.176 µM); with Pseudomonas aeruginosa it was 1 µg/mL (≈ 2.93 µM); in the assay with Enterococcus faecalis [3], 0.5 µg/mL (≈ 1.46 µM); against Streptococcus pneumoniae [15], 1 µg/mL (≈ 2.93 µM); in [5] it was 0.125 µg/mL (≈ 0.366 µM); in the assay on Proteus vulgaris it was 8 µg/mL (≈ 23.4 µM). For the same compound, the MIC came to 0.03 µg/mL (≈ 0.0879 µM) in the assay on Escherichia coli [6]; 0.06 µg/mL (≈ 0.176 µM) against Staphylococcus aureus [7]; 0.03 µg/mL (≈ 0.0879 µM) in the assay on Klebsiella pneumoniae; 0.03 µg/mL (≈ 0.0879 µM) against Escherichia coli [8]; 0.5 µg/mL (≈ 1.46 µM) with Providencia stuartii; 0.5 µg/mL (≈ 1.46 µM) against Enterococcus faecalis [16]. Further, the MIC in the assay on Enterobacter cloacae turned out to be 0.25 µg/mL (≈ 0.732 µM); in the assay with Staphylococcus aureus [11], 2 µg/mL (≈ 5.86 µM); against Staphylococcus aureus [17], 0.016 µg/mL (≈ 0.0469 µM); in the assay with Enterococcus faecium [18] it was 1 µg/mL (≈ 2.93 µM); in [13], 0.125 µg/mL (≈ 0.366 µM); in the assay with Shigella it was 0.25 µg/mL (≈ 0.732 µM). For the same compound, the Geometric mean worked out at 0.123 in the assay on Bacteria and 0.225 in [10]. In the assay on Escherichia coli [9], the IC50 worked out at 3.22 µg/mL (≈ 9.43 µM).

Take `Cc1c(N2CCC(O)CC2)c(N)cc2c(=O)c(C(=O)O)cn(C3CC3)c12`: the MIC with Staphylococcus aureus [1] was 0.125 µg/mL (≈ 0.35 µM); against Pseudomonas aeruginosa it was 2 µg/mL (≈ 5.6 µM); against Enterococcus faecium [19] it was 0.25 µg/mL (≈ 0.699 µM); against Enterococcus faecalis [3], 0.5 µg/mL (≈ 1.4 µM); against Staphylococcus aureus [20], 4 µg/mL (≈ 11.2 µM); against Staphylococcus aureus [4], 0.06 µg/mL (≈ 0.168 µM). The MIC in assay [5] is 0.06 µg/mL (≈ 0.168 µM); in the assay with Proteus vulgaris, 16 µg/mL (≈ 44.8 µM); with Enterococcus faecalis [21], 0.25 µg/mL (≈ 0.699 µM); with Escherichia coli [6], 0.03 µg/mL (≈ 0.0839 µM); in the assay on Staphylococcus aureus [7] it was 0.06 µg/mL (≈ 0.168 µM); in the assay with Klebsiella pneumoniae it was 0.03 µg/mL (≈ 0.0839 µM). For the same compound, the MIC with Escherichia coli [8] came to 1 µg/mL (≈ 2.8 µM); in the assay on Providencia stuartii, 1 µg/mL (≈ 2.8 µM); in the assay on Enterobacter cloacae, 0.5 µg/mL (≈ 1.4 µM); in the assay on Streptococcus pneumoniae [22], 0.5 µg/mL (≈ 1.4 µM); in [13], 0.06 µg/mL (≈ 0.168 µM); with Shigella, 0.25 µg/mL (≈ 0.699 µM). Further, the Geometric mean with Bacteria is on record as 0.106; in assay [10] it was 0.495. In the assay with Escherichia coli [9], the 50% inhibitory concentration (IC50) came to 5.74 µg/mL (≈ 16.1 µM).

Consider `O=C(O)c1cn(C2CC2)c2cc(N3CCNCC3)c(F)cc2c1=O` [CIPROFLOXACIN], for which the MIC against Staphylococcus aureus [1] turned out to be 0.06 µg/mL (≈ 0.181 µM); in the assay with Pseudomonas aeruginosa, 0.06 µg/mL (≈ 0.181 µM); against Enterococcus faecalis [3], 0.5 µg/mL (≈ 1.51 µM); against Enterococcus faecalis [23] it was 0.5 µg/mL (≈ 1.51 µM); in assay [5] it was 0.06 µg/mL (≈ 0.181 µM); in the assay on Proteus vulgaris it was 0.5 µg/mL (≈ 1.51 µM). Moreover, the MIC against Staphylococcus aureus [25] stood at 4 µg/mL (≈ 12.1 µM); against Staphylococcus aureus [7], 0.06 µg/mL (≈ 0.181 µM); in the assay on Providencia stuartii it was 0.06 µg/mL (≈ 0.181 µM); with Enterococcus faecium [27], 1 µg/mL (≈ 3.02 µM); in assay [13], 0.06 µg/mL (≈ 0.181 µM); against Staphylococcus aureus [28], 0.13 µg/mL (≈ 0.392 µM). Besides, the ED50 in the assay on Mus musculus [24] worked out at 0.9 mg/kg; in the assay with Mus musculus [26], 7 mg/kg. Besides, the Geometric mean with Bacteria turned out to be 0.092; in assay [10], 0.033.
